Reference: ChEMBL document CHEMBL1629489, “Novel 6-[(hetero)arylamino]thieno[3,2-b]pyridines: synthesis and antitumoral activities” (2010)

Tests used:
Format in all cases: functional
MCF7 = experiment: Growth inhibition of human MCF7 cells after 48 hrs by sulforhodamine B assay; settings: MCF7, 48 h
How it was run: (§1)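 Adherent cells in RPMI-1640 with 5% heat-inactivated FBS, 2 mM glutamine and penicillin/streptomycin at 37 °C and 5% CO₂. Plated at 1.5 × 10⁵ cells/mL (MCF-7) or 0.75 × 10⁵ cells/mL (A375-C5, NCI-H460), then incubated 24 h. Exposed 48 h to five serial dilutions from DMSO stocks (≤0.25% DMSO). SRB staining, absorbance at 492 nm. GI50 is the mean ± SEM of three independent duplicate experiments.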

[1] = Growth inhibition of human A375-C5 cells after 48 hrs by sulforhodamine B assay; settings: A375-C5, 48 h; how it was run: as §1
NCI-H460 = experiment: Growth inhibition of human NCI-H460 cells after 48 hrs by sulforhodamine B assay; settings: NCI-H460, 48 h; how it was run: as §1

| SMILES | GI50 (MCF7) [µM] | GI50 (NCI-H460) [µM] | GI50 [1] [µM] |
| --- | --- | --- | --- |
| COC(=O)c1sc2cc(Nc3ccc(OC)c(OC)c3)cnc2c1N | 30 | 26.2 | 26.3 |
| COC(=O)c1sc2cc(Nc3ccc(OC)cc3OC)cnc2c1N | 26.3 | 26.3 | 27.3 |
| COC(=O)c1sc2cc(Nc3cc(OC)ccc3Cl)cnc2c1N | 22.1 | 21.7 | 25.8 |
| COC(=O)c1sc2cc(Nc3ccccc3Br)cnc2c1N | 28.9 | 30.9 | 34.1 |
| COC(=O)c1sc2cc(Nc3nc4ccccc4s3)cnc2c1N | 6 | 6.4 | 3.5 |
| COC(=O)c1sc2cc(Nc3ccc4[nH]ccc4c3)cnc2c1N | 18.1 | 15.8 | 17.3 |
| COC(=O)c1sc2cc(Nc3cccnc3)cnc2c1N | 82.4 | 49.4 | > 150 |

Now from value to compound, other results behind:

| GI50 (MCF7) [µM] | GI50 (NCI-H460) [µM] | SMILES | GI50 [1] [µM] |
| --- | --- | --- | --- |
| 124 | 95 | COC(=O)c1sc2cc(Nc3ccc(OC)cc3)cnc2c1N | > 150 |
| > 150 | > 150 | COC(=O)c1sc2cc(Nc3cc(OC)cc(OC)c3)cnc2c1N | > 150 |
| 28.9 | 31.3 | COC(=O)c1sc2cc(Nc3ccc(F)cc3Br)cnc2c1N | 34 |
| > 150 | > 150 | COC(=O)c1sc2cc(Nc3nccc4ccccc34)cnc2c1N | > 150 |
| > 150 | > 150 | COC(=O)c1sc2cc(Nc3ccccn3)cnc2c1N | > 150 |
| > 150 | > 150 | COC(=O)c1sc2cc(Nc3ncccn3)cnc2c1N | > 150 |
| 0.0433 | 0.0356 | COc1cccc2c1C(=O)c1c(O)c3c(c(O)c1C2=O)C[C@@](O)(C(=O)CO)C[C@@H]3O[C@H]1C[C@H](N)[C@H](O)[C@H](C)O1 [DOXORUBICIN] | 0.13 |
